Results gathered from unrelated publications.
Protocols differ between the studies behind these lines.

| Compound | cell line | assay | setting | endpoint | value |
| --- | --- | --- | --- | --- | --- |
| CC(C)c1ccccc1[C@@H]1CCCN1C1CC2(CCN(c3ccc(C(=O)NS(=O)(=O)c4ccc(NC[C@H]5CC[C@](C)(O)CC5)c([N+](=O)[O-])c4)c(Oc4cnc5[nH]ccc5c4)c3)CC2)C1 | MINO | cell growth or viability, ATP luminescence | 48 h | IC50 | 13 nM |
| C=C(F)C(=O)N1CCN(c2nc(OC[C@@H]3CCCN3C)nc3c2CCN(c2cccc4cccc(Cl)c24)C3)C[C@@H]1CC#N | Calu-1 | cell growth or viability, ATP luminescence | 3D culture | IC50 | 40.9 nM |
| CN(C)C(=O)c1cc2cnc(Nc3ccc(N4CCNCC4)cn3)nc2n1C1CCCC1 | human Neutrophil | reactive oxygen species, inhibitor |  | IC50 | 1670 nM |
| C=CC(=O)N1CCN(c2nc(=O)n(-c3c(C)ccnc3C(C)C)c3nc(-c4c(O)cccc4F)c(F)cc23)[C@@H](C)C1 | Calu-1 | cell growth or viability, ATP luminescence |  | IC50 | 7.75 nM |
| O=C(O)c1ccc2c(c1)nc(Nc1cccc(Cl)c1)c1ccncc12 | NCI-H226 | cell growth or viability, resazurin | 48 h | IC50 | 14200 nM |
| C=CC(=O)c1cccnc1Nc1cc(C(F)(F)F)ccc1OCc1ccccc1 | NCI-H226 | cell growth or viability, CCK-8 | 72 h | GI50 | 12800 nM |
| C=CC(=O)NC1CCN(c2ncc3ncnc(Nc4ccc(Oc5ccc6c(c5)ncn6C)c(C)c4)c3n2)CC1 | Hs766T | cell growth or viability |  | EC50 | 1150 nM |
| O=C(O)c1cccnc1Nc1cccc(C(F)(F)F)c1 | NCI-H226 | cell growth or viability, CCK-8 | 72 h | GI50 | > 40000 nM |
| CC1(C)CCC(CN2CCN(c3ccc(C(=O)NS(=O)(=O)c4ccc(NCC5CCOCC5)c([N+](=O)[O-])c4)c(Oc4cnc5[nH]ccc5c4)c3)CC2)=C(c2ccc(Cl)cc2)C1 | SU-DHL-8 | cell growth or viability, ATP luminescence | 48 h | IC50 | 5380 nM |
